Test results: the array DNA melting data of Ke et al. (doi:10.1101/2024.01.08.574731)

Columns and labels:
[1] = folding enthalpy; higher = less favourable; fluorescence melt of hairpins on a sequencing array, two-state fit; settings: sodium 0.088 M
Outline: (§1)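 To match UV melts, fitted temperatures were raised by 9.35 °C. These fits were bootstrapped two-state models that gave melting temperature and folding enthalpy, combined by inverse variance over four replicates. The input was normalised Cy3 fluorescence of library hairpins with annealed Cy3 and quencher oligos on a sequenced MiSeq flow cell, imaged in 50 mM Na-HEPES pH 8.0, 25 mM NaCl in 2.5 °C steps up to 60 °C.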

[2] = melting temperature; fluorescence melt of hairpins on a sequencing array, two-state fit, raised by 9.35 °C to match UV melts; settings: sodium 0.088 M
Outline: as §1

Sequence	folding enthalpy [1]	Tm [2]
GGCGTAACGAAAGTTGCC (((..(((....))))))	-25.3 kcal/mol	48.9 °C
GGCGTACGAAAGTAGGCC (((.(((....))).)))	-36.6 kcal/mol	64.1 °C
GGCGTAGCGAAAGCTGCC (((..(((....))))))	-21.9 kcal/mol	55.3 °C
GGCGTAGGAAACTACACC ((.((((....)))).))	-29.1 kcal/mol	44.4 °C
GGCGTAGGAAACTACGTC (.(((((....))))).)	-34.7 kcal/mol	52.4 °C
GGCGTAGGAAACTGCGCC ((((.((....)).))))	-48.8 kcal/mol	62.3 °C
GGCGTCCGAAAGGAAGCC (((.(((....))).)))	-34.7 kcal/mol	67 °C
GGCGTCCGAAAGGAGCC (((.(((....))))))	-25.9 kcal/mol	59.5 °C
GGCGTCGAAAGACAGCC ((((((....))).)))	-34.3 kcal/mol	63.7 °C
GGCGTCGAAAGACCGGCC ((((((....)))..)))	-19.4 kcal/mol	51 °C
GGCGTCGAAAGACGCGCC ((((((....)))..)))	-6.87 kcal/mol	62.7 °C
GGCGTCGAAAGACTAGCC ((((((....)))..)))	-34 kcal/mol	54.5 °C
GGCGTCTCGAAAGAGGCC (((..(((....))))))	-33.3 kcal/mol	53 °C
GGCGTGGGAAACCGTGCC (((..((....))..)))	-32.1 kcal/mol	49.1 °C
GGCGTTGGAAACAGTGCC (((..((....))..)))	-28.2 kcal/mol	42.6 °C
GGCGTTGGAAACGACGTC (.(((.(....).))).)	-29.8 kcal/mol	58.1 °C
GGCGTTGGAAACGATGCC (((.(.(....).).)))	-24.9 kcal/mol	48 °C
GGCTAAGGAAACTCAGCC ((((.((....)).))))	-27.3 kcal/mol	38.1 °C
GGCTACGAAAGTAAGCC ((((((....))).)))	-36.3 kcal/mol	58.4 °C
GGCTACGAAAGTAATGCC ((((((....)))..)))	-22.6 kcal/mol	46.9 °C
GGCTACGAAAGTACTGCC ((((((....)))..)))	-22.7 kcal/mol	39.6 °C
GGCTACGAAAGTAGGCC ((((((....))).)))	-17.3 kcal/mol	57.6 °C
GGCTACGAAAGTAGTGCC ((((((....)))..)))	-16.6 kcal/mol	46.7 °C

Sequence	folding enthalpy [1]	Tm [2]
GGCTACGGAAACGTAGTC (.(((((....))))).)	-28.9 kcal/mol	53.6 °C
GGCTACTCGAAAGAGGCC (((..(((....))))))	-30 kcal/mol	45.7 °C
GGCTAGCGAAAGCTCGCC (((.(((....))).)))	-36.3 kcal/mol	58.8 °C
GGCTAGGGAAACCTAACC ((.((((....)))).))	-30.3 kcal/mol	35.2 °C
GGCTAGGGAAACCTAGTC (.(((((....))))).)	-41.7 kcal/mol	48.8 °C
GGCTATCGAAAGATGGCC (((.(((....))).)))	-52.3 kcal/mol	59.8 °C
GGCTATGGAAACATAACC ((.((((....)))).))	-25.7 kcal/mol	34.4 °C
GGCTATGGAAACATAGTC (.(((((....))))).)	-34.7 kcal/mol	46.5 °C
GGCTCACCGAAAGGTGCC (((..(((....))))))	-10.9 kcal/mol	39.6 °C
GGCTCACGAAAGTGCGCC (((.(((....))).)))	-50.9 kcal/mol	58.4 °C
GGCTCAGGAAACTGAACC ((.((((....)))).))	-32.3 kcal/mol	41.8 °C
GGCTCAGGAAACTGAGTC (.(((((....))))).)	-40.2 kcal/mol	52.6 °C
GGCTCCGAAAGGACAGCC ((((((....)))..)))	-23.1 kcal/mol	50.6 °C
GGCTCCGAAAGGACTGCC ((((((....)))..)))	-19.1 kcal/mol	47.6 °C
GGCTCCGAAAGGAGTGCC ((((((....)))..)))	-14.5 kcal/mol	50 °C
GGCTCCGGAAACGAAGCC ((((.((....)).))))	-40.4 kcal/mol	50.7 °C
GGCTCCGGAAACGGGGCC (((.(((....))).)))	-50.7 kcal/mol	67.5 °C
GGCTCTCGAAAGAGGGCC (((.(((....))).)))	-39.3 kcal/mol	64.7 °C
GGCTCTGCGAAAGCAGCC (((..(((....))))))	-9.66 kcal/mol	40.6 °C
GGCTCTGGAAACAGAACC ((.((((....)))).))	-35.1 kcal/mol	42.3 °C
GGCTCTGGAAACAGAGTC (.(((((....))))).)	-35.7 kcal/mol	52.8 °C
GGCTCTTCGAAAGAAGCC (((..(((....))))))	-16.3 kcal/mol	37.6 °C
GGCTGAGAAATCAGCC ((((((....))))))	-34.3 kcal/mol	65.7 °C

Sequence	folding enthalpy [1]	Tm [2]
GGCTGCCGAAAGGCCGCC (((.(((....))).)))	-18.5 kcal/mol	65 °C
GGCTGCGAAAGCAAGGCC ((((((....)))..)))	-18.5 kcal/mol	55.8 °C
GGCTGCGGAAACGCAACC ((.((((....)))).))	-22.3 kcal/mol	54.7 °C
GGCTGCGGAAACGCGGTC (.(.(((....))).).)	-28.7 kcal/mol	53.1 °C
GGCTGCGGAAACGTGGCC (((..((....))..)))	-45.6 kcal/mol	56.5 °C
GGCTGGGGAAACCTAGCC ((((.((....)).))))	-42.8 kcal/mol	56.2 °C
GGCTGGTCGAAAGACGCC (((..(((....))))))	-27 kcal/mol	52.1 °C
GGCTGTGGAAACATAGCC ((((.((....)).))))	-43.4 kcal/mol	53.5 °C
GGCTGTGGAAACATGGCC (((..((....))..)))	-32.6 kcal/mol	49.5 °C
GGCTGTGGAAACGTAGCC ((((..(....)..))))	-29.9 kcal/mol	48.9 °C
GGCTTAACGAAAGTTGCC (((..(((....))))))	-21.8 kcal/mol	45.5 °C
GGCTTAGAAATAAGCC ((((((....))))))	-33.4 kcal/mol	55.4 °C
GGCTTCCCGAAAGGGGCC (((..(((....))))))	-17.7 kcal/mol	48.2 °C
GGCTTCCGAAAGGACGCC (((.(((....))).)))	-42 kcal/mol	57.2 °C
GGCTTCGAAAGAATAGCC ((((((....)))..)))	-27.6 kcal/mol	45.3 °C
GGCTTCGGAAACGAAGTC (.(((((....))))).)	-30.1 kcal/mol	53.5 °C
GGCTTGCGAAAGCAGCC (((.(((....))))))	-29.1 kcal/mol	65.3 °C
GGCTTGCGAAAGCAGGCC (((.(((....))).)))	-31.3 kcal/mol	69.2 °C
GGCTTGCGAAAGCATGCC (((.(((....))).)))	-31.4 kcal/mol	66.6 °C
GGCTTGGGAAACCAAACC ((.((((....)))).))	-27.8 kcal/mol	41 °C
GGCTTGGGAAACCAAGTC (.(((((....))))).)	-29.4 kcal/mol	52.4 °C
GGCTTTCGAAAGAAGGCC (((.(((....))).)))	-40.9 kcal/mol	56.7 °C
GGCTTTCGAAAGAATGCC (((.(((....))).)))	-41 kcal/mol	54.8 °C

Sequence	folding enthalpy [1]	Tm [2]
GGCTTTGGAAACGAAGCC (((((.(....).)))))	-43.6 kcal/mol	54 °C
GGGAAAGGAAACTTCCCC (((.(((....))).)))	-23.3 kcal/mol	36.8 °C
GGGAAAGGAAACTTTCCC (((((((....)))))))	-47 kcal/mol	57.7 °C
GGGAACCCGAAAGGGCCC (((..(((....))))))	-15.4 kcal/mol	45.9 °C
GGGAACGAAAGTTAACCC ((((((....)))..)))	-19.8 kcal/mol	35.1 °C
GGGAACGAAAGTTACCC ((((((....))).)))	-30 kcal/mol	53.8 °C
GGGAACGAAAGTTAGCCC ((((((....)))..)))	-17.2 kcal/mol	33.1 °C
GGGAACGAAAGTTATCCC ((((((....)))..)))	-23.3 kcal/mol	36.6 °C
GGGAACGAAAGTTCGCCC ((((((....)))..)))	-14.8 kcal/mol	46.4 °C
GGGAAGAAATTCCC (((((....)))))	-19.9 kcal/mol	44.6 °C
GGGAAGCGAAAGCTCCCC (((.(((....))).)))	-21.7 kcal/mol	61.5 °C
GGGAAGGGAAACCTCCCC (((.(((....))).)))	-21.6 kcal/mol	45.2 °C
GGGAAGGGAAACCTTTCC ((.((((....)))).))	-24.4 kcal/mol	45.7 °C
GGGAATCGAAAGATACCC (((.(((....))).)))	-30.1 kcal/mol	49.6 °C
GGGAATCGAAAGATCCC (((.(((....))))))	-24.6 kcal/mol	49.7 °C
GGGAATGAAAATTCCC ((((((....))))))	-40.6 kcal/mol	56 °C
GGGACAGGAAACTGTCTC (.(((((....))))).)	-28.1 kcal/mol	51.1 °C
GGGACAGGAAACTGTTCC ((.((((....)))).))	-36.8 kcal/mol	51.4 °C
GGGACCACGAAAGTGCCC (((..(((....))))))	-15.7 kcal/mol	40 °C
GGGACCGAAAGGTAACCC ((((((....)))..)))	-18.9 kcal/mol	46.1 °C
GGGACCGAAAGGTTGCCC ((((((....)))..)))	-14.5 kcal/mol	37.6 °C
GGGACCGCGAAAGCGCCC (((..(((....))))))	-12.5 kcal/mol	39.2 °C
